Calls of active or inactive are those of the source. The calls are words filed in the database; no cut-off is given here.
How the values were obtained:
Rattus norvegicus [1] = species: Rattus norvegicus; test: Inhibition of gastric H+/K(+)-ATPase activity in Sprague-Dawley rat microsomal vesicles at 10 umol; type: microsomes; settings: Stomach, Microsome
Procedure, shortened: (§1)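 Rat gastric microsomes were prepared by density gradient and differential centrifugation. The medium held 40 mM Tris-HCl pH 7.4, 2 mM MgCl2, 10 mM KCl (water for blank) and […] vesicular protein. Compound was preincubated 30 min at 37 °C. Tris-ATP at 0.3, 1.0 or 3 mM was then added for 20 min and stopped with chilled 10% TCA. Released Pi was read at 530 nm; % inhibition vs control.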

Rattus norvegicus [2] = species: Rattus norvegicus; test: Antisecretory activity in rat pylorus ligation-induced ulcer model determined by ratio of total acidity inhibition in drug treated to untreated control; type: functional
Procedure, shortened: (§2)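 Sprague Dawley rats (130-150 g) fasted 24 h with water ad libitum; pylorus ligated through a midline incision under ether anesthesia. Dosing oral, 1 h before ligation. Gastric juice free and total acidity titrated against 0.01 N NaOH, with Topfer's reagent and phenolphthalein as indicators. Values expressed as ratio of percent inhibition, treated vs control group.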

Rattus norvegicus [3] = species: Rattus norvegicus; test: Antisecretory activity in rat pylorus ligation-induced ulcer model determined by ratio of free acidity inhibition in drug treated to untreated control; type: functional; procedure, shortened: as §2
Rattus norvegicus [4] = species: Rattus norvegicus; test: Inhibition of gastric H+/K(+)-ATPase activity in Sprague-Dawley rat microsomal vesicles at 100 uM in presence of 0.3 mM of ATP; type: microsomes; settings: Stomach, Microsome; procedure, shortened: as §1
Rattus norvegicus [5] = species: Rattus norvegicus; test: Inhibition of gastric H+/K(+)-ATPase activity in Sprague-Dawley rat microsomal vesicles at 10 uM in presence of 0.3 mM of ATP; type: microsomes; settings: Stomach, Microsome; procedure, shortened: as §1
Rattus norvegicus [6] = species: Rattus norvegicus; test: Inhibition of p-NPPase in Sprague-Dawley rat microsomal vesicles at 3 uM in presence of 1.0 mM of p-NPP; type: microsomes; settings: Microsome
Procedure, shortened: (§3)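 Rat gastric microsomes were assayed in 10 mM PIPES/Tris pH 7.0 with 5 mM KCl. Compound was preincubated 30 min at 37 °C. p-NPP at 1.0, 3.0 or 5.0 mM was added and incubated 20 min at 37 °C, then stopped with 0.5 N NaOH. p-Nitrophenol release was read at 410 nm; % inhibition vs control.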

Rattus norvegicus [7] = species: Rattus norvegicus; test: Inhibition of p-NPPase in Sprague-Dawley rat microsomal vesicles at 30 uM in presence of 5.0 mM of p-NPP; type: microsomes; settings: Microsome; procedure, shortened: as §3
Rattus norvegicus [8] = species: Rattus norvegicus; test: Inhibition of gastric H+/K(+)-ATPase activity in Sprague-Dawley rat microsomal vesicles at 3 uM in presence of 0.3 mM of ATP; type: microsomes; settings: Stomach, Microsome; procedure, shortened: as §1
Rattus norvegicus [9] = species: Rattus norvegicus; test: Inhibition of gastric H+/K(+)-ATPase activity in Sprague-Dawley rat microsomal vesicles at 1000 uM in presence of 1.0 mM of ATP; type: microsomes; settings: Stomach, Microsome; procedure, shortened: as §1
Rattus norvegicus [10] = species: Rattus norvegicus; test: Inhibition of p-NPPase in Sprague-Dawley rat microsomal vesicles at 100 uM in presence of 3.0 mM of p-NPP; type: microsomes; settings: Microsome; procedure, shortened: as §3
Rattus norvegicus [11] = species: Rattus norvegicus; test: Inhibition of gastric H+/K(+)-ATPase activity in Sprague-Dawley rat microsomal vesicles at 300 uM in presence of 3.0 mM of ATP; type: microsomes; settings: Stomach, Microsome; procedure, shortened: as §1
Rattus norvegicus [12] = test: Antisecretory activity in rat pylorus ligation-induced ulcer model assessed as inhibition of total acidity of gastric juice at 20 mg/kg; type: functional, organism-based; design: dose 20 mg/kg; procedure, shortened: as §2
Rattus norvegicus [13] = species: Rattus norvegicus; test: Inhibition of p-NPPase in Sprague-Dawley rat microsomal vesicles at 100 uM in presence of 5.0 mM of p-NPP; type: microsomes; settings: Microsome; procedure, shortened: as §3
Rattus norvegicus [14] = species: Rattus norvegicus; test: Inhibition of p-NPPase in Sprague-Dawley rat microsomal vesicles at 300 uM in presence of 1.0 mM of p-NPP; type: microsomes; settings: Microsome; procedure, shortened: as §3
Rattus norvegicus [15] = species: Rattus norvegicus; test: Inhibition of gastric H+/K(+)-ATPase activity in Sprague-Dawley rat microsomal vesicles at 10 uM in presence of 1.0 mM of ATP; type: microsomes; settings: Stomach, Microsome; procedure, shortened: as §1
Rattus norvegicus [16] = species: Rattus norvegicus; test: Inhibition of p-NPPase in Sprague-Dawley rat microsomal vesicles at 3 uM in presence of 3.0 mM of p-NPP; type: microsomes; settings: Microsome; procedure, shortened: as §3
Rattus norvegicus [17] = species: Rattus norvegicus; test: Inhibition of p-NPPase in Sprague-Dawley rat microsomal vesicles at 30 uM in presence of 1.0 mM of p-NPP; type: microsomes; settings: Microsome; procedure, shortened: as §3
Rattus norvegicus [18] = test: Antisecretory activity in rat pylorus ligation-induced ulcer model assessed as inhibition of free acidity of gastric juice at 20 mg/kg; type: functional, organism-based; design: dose 20 mg/kg; procedure, shortened: as §2
Rattus norvegicus [19] = species: Rattus norvegicus; test: Inhibition of gastric H+/K(+)-ATPase activity in Sprague-Dawley rat microsomal vesicles at 300 uM in presence of 0.3 mM of ATP; type: microsomes; settings: Stomach, Microsome; procedure, shortened: as §1
Rattus norvegicus [20] = species: Rattus norvegicus; test: Inhibition of gastric H+/K(+)-ATPase activity in Sprague-Dawley rat microsomal vesicles at 100 uM in presence of 3.0 mM of ATP; type: microsomes; settings: Stomach, Microsome; procedure, shortened: as §1
Rattus norvegicus [21] = species: Rattus norvegicus; test: Inhibition of gastric H+/K(+)-ATPase activity in Sprague-Dawley rat microsomal vesicles at 30 uM in presence of 1.0 mM of ATP; type: microsomes; settings: Stomach, Microsome; procedure, shortened: as §1
Rattus norvegicus [22] = species: Rattus norvegicus; test: Inhibition of p-NPPase in Sprague-Dawley rat microsomal vesicles at 10 uM in presence of 1.0 mM of p-NPP; type: microsomes; settings: Microsome; procedure, shortened: as §3
Rattus norvegicus [23] = species: Rattus norvegicus; test: Inhibition of gastric H+/K(+)-ATPase activity in Sprague-Dawley rat microsomal vesicles at 1000 uM in presence of 0.3 mM of ATP; type: microsomes; settings: Stomach, Microsome; procedure, shortened: as §1
Rattus norvegicus [24] = species: Rattus norvegicus; test: Inhibition of gastric H+/K(+)-ATPase activity in Sprague-Dawley rat microsomal vesicles at 30 uM in presence of 3.0 mM of ATP; type: microsomes; settings: Stomach, Microsome; procedure, shortened: as §1
Rattus norvegicus [25] = species: Rattus norvegicus; test: Inhibition of gastric H+/K(+)-ATPase activity in Sprague-Dawley rat microsomal vesicles at 10 uM in presence of 3.0 mM of ATP; type: microsomes; settings: Stomach, Microsome; procedure, shortened: as §1
Rattus norvegicus [26] = species: Rattus norvegicus; test: Inhibition of gastric H+/K(+)-ATPase activity in Sprague-Dawley rat microsomal vesicles at 30 uM in presence of 0.3 mM of ATP; type: microsomes; settings: Stomach, Microsome; procedure, shortened: as §1
Rattus norvegicus [27] = species: Rattus norvegicus; test: Inhibition of p-NPPase in Sprague-Dawley rat microsomal vesicles at 10 uM in presence of 3.0 mM of p-NPP; type: microsomes; settings: Microsome; procedure, shortened: as §3
Rattus norvegicus [28] = species: Rattus norvegicus; test: Inhibition of gastric H+/K(+)-ATPase activity in Sprague-Dawley rat microsomal vesicles at 1000 uM in presence of 3.0 mM of ATP; type: microsomes; settings: Stomach, Microsome; procedure, shortened: as §1
Rattus norvegicus [29] = species: Rattus norvegicus; test: Inhibition of gastric H+/K(+)-ATPase activity in Sprague-Dawley rat microsomal vesicles at 3 uM in presence of 3.0 mM of ATP; type: microsomes; settings: Stomach, Microsome; procedure, shortened: as §1
Rattus norvegicus [30] = species: Rattus norvegicus; test: Inhibition of gastric H+/K(+)-ATPase activity in Sprague-Dawley rat microsomal vesicles at 100 uM in presence of 1.0 mM of ATP; type: microsomes; settings: Stomach, Microsome; procedure, shortened: as §1
Rattus norvegicus [31] = species: Rattus norvegicus; test: Inhibition of p-NPPase in Sprague-Dawley rat microsomal vesicles at 10 uM in presence of 5.0 mM of p-NPP; type: microsomes; settings: Microsome; procedure, shortened: as §3
Rattus norvegicus [32] = species: Rattus norvegicus; test: Inhibition of gastric H+/K(+)-ATPase activity in Sprague-Dawley rat microsomal vesicles at 300 uM in presence of 1.0 mM of ATP; type: microsomes; settings: Stomach, Microsome; procedure, shortened: as §1
Rattus norvegicus [33] = species: Rattus norvegicus; test: Inhibition of gastric H+/K(+)-ATPase activity in Sprague-Dawley rat microsomal vesicles at 3 uM in presence of 1.0 mM of ATP; type: microsomes; settings: Stomach, Microsome; procedure, shortened: as §1
Rattus norvegicus [34] = species: Rattus norvegicus; test: Inhibition of p-NPPase in Sprague-Dawley rat microsomal vesicles at 1000 uM in presence of 1.0 mM of p-NPP; type: microsomes; settings: Microsome; procedure, shortened: as §3
Rattus norvegicus [35] = species: Rattus norvegicus; test: Inhibition of p-NPPase in Sprague-Dawley rat microsomal vesicles at 30 uM in presence of 3.0 mM of p-NPP; type: microsomes; settings: Microsome; procedure, shortened: as §3
Rattus norvegicus [36] = species: Rattus norvegicus; test: Inhibition of p-NPPase in Sprague-Dawley rat microsomal vesicles at 100 uM in presence of 1.0 mM of p-NPP; type: microsomes; settings: Microsome; procedure, shortened: as §3
Rattus norvegicus [37] = species: Rattus norvegicus; test: Inhibition of p-NPPase in Sprague-Dawley rat microsomal vesicles at 1000 uM in presence of 3.0 mM of p-NPP; type: microsomes; settings: Microsome; procedure, shortened: as §3
Rattus norvegicus [38] = species: Rattus norvegicus; test: Inhibition of p-NPPase in Sprague-Dawley rat microsomal vesicles at 300 uM in presence of 3.0 mM of p-NPP; type: microsomes; settings: Microsome; procedure, shortened: as §3

Cc1ccccc1CN1C(=O)CC[C@H]1C(=O)OC(C)(C)C
inhibition (Rattus norvegicus [1]): 68%
Activity (Rattus norvegicus [2]): 0.62
Activity (Rattus norvegicus [3]): 0.63

CCOC(=O)[C@@H](NC(=O)OCc1ccccc1)C(O)/C=C/c1ccccc1 (stereo partly specified)
inhibition (Rattus norvegicus [1]): 65%
Activity (Rattus norvegicus [2]): 0.98
Activity (Rattus norvegicus [3]): 0.93

CC(C)(C)[C@H]1OC(=O)[C@@]2(C3(O)CCCCC3)CCC(=O)N12
inhibition (Rattus norvegicus [1]): 55%
Activity (Rattus norvegicus [2]): 0.22
Activity (Rattus norvegicus [3]): 0.2

O=C(O)[C@@H]1CCCN1C(=O)Cc1ccccc1
inhibition (Rattus norvegicus [1]): 92%
Activity (Rattus norvegicus [2]): 0.38
Activity (Rattus norvegicus [3]): 0.41

COC(=O)[C@@H]1CCCN1C(=O)/C=C/c1ccccc1
inhibition (Rattus norvegicus [1]): 62%
Activity (Rattus norvegicus [2]): 0.59
Activity (Rattus norvegicus [3]): 0.47

O=C1N[C@H](C(=O)O)[C@H](/C=C/c2ccccc2)O1 (relative stereo)
inhibition (Rattus norvegicus [4]): 32%
inhibition (Rattus norvegicus [5]): 23%
inhibition (Rattus norvegicus [6]): 13%
inhibition (Rattus norvegicus [7]): 13%
inhibition (Rattus norvegicus [8]): 20%
inhibition (Rattus norvegicus [9]): 55%
inhibition (Rattus norvegicus [10]): 18%
inhibition (Rattus norvegicus [11]): 46%
Activity (Rattus norvegicus [12]): Active
inhibition (Rattus norvegicus [13]): 16%
inhibition (Rattus norvegicus [14]): 56%
inhibition (Rattus norvegicus [15]): 28%
inhibition (Rattus norvegicus [16]): 26%
inhibition (Rattus norvegicus [17]): 33%
Activity (Rattus norvegicus [18]): Active
inhibition (Rattus norvegicus [19]): 51%
inhibition (Rattus norvegicus [1]): 59%
inhibition (Rattus norvegicus [20]): 28%
inhibition (Rattus norvegicus [21]): 12%
inhibition (Rattus norvegicus [22]): 16%
inhibition (Rattus norvegicus [23]): 67%
inhibition (Rattus norvegicus [24]): 34%
inhibition (Rattus norvegicus [25]): 30%
inhibition (Rattus norvegicus [26]): 27%
inhibition (Rattus norvegicus [27]): 16%
Activity (Rattus norvegicus [2]): 1.07
inhibition (Rattus norvegicus [28]): 50%
inhibition (Rattus norvegicus [29]): 25%
inhibition (Rattus norvegicus [30]): 16%
inhibition (Rattus norvegicus [31]): 5%
inhibition (Rattus norvegicus [32]): 51%
Activity (Rattus norvegicus [3]): 0.96
inhibition (Rattus norvegicus [33]): 12%
inhibition (Rattus norvegicus [34]): 85%
inhibition (Rattus norvegicus [35]): 8%
inhibition (Rattus norvegicus [36]): 42%
inhibition (Rattus norvegicus [37]): 38%
inhibition (Rattus norvegicus [38]): 35%

O=C(O)[C@H]1CCC(=O)N1Cc1ccccc1
inhibition (Rattus norvegicus [1]): 55%
Activity (Rattus norvegicus [2]): 0.51
Activity (Rattus norvegicus [3]): 0.46

Reference: ChEMBL document CHEMBL1144581, “alpha-Amino acid derivatives as proton pump inhibitors and potent anti-ulcer agents” (2007)
